Consider 2 compounds from paper PMC6047365 (Biochemistry and Biophysics Reports, 2018).

Read-outs that look alike come from different tables or passages of the source.

Data set [1] is described as follows: CellTiter 96 AQueous one solution cell proliferation assay. It is filed as cell-based. Conditions: human, PLC/PRF/5 cells. In a few lines: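 PLC/PRF/5 cells seeded at 2.5×10^4 per well in triplicate and exposed to several concentrations of test compound for 72 h. Viability was read by the CellTiter 96 AQueous one solution assay. Values were taken relative to untreated cells (100%), given as mean±SD of triplicates, and CC50 was derived from the curves.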

The next data set relates to DENV RNA replication. The experiment in a line: DENV/Gaussia luciferase. Conditions: Dengue virus, BHK-21, 72 h, read-out: EC50 DENV. Type of data set: cell-based. In a few lines: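 BHK-21 cells were seeded at 1×10^4 per well in triplicate and transfected with the DENV replicon plasmid DGL2. At 24 h post-transfection they were treated with several concentrations of test compound for 72 h, then Gaussia luciferase was measured. Signal was expressed relative to untreated cells (100%), mean±SD of triplicates, and EC50 was derived.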

For data set [2] the following is noted: compared with N-89; ref [3]; cited from earlier work.
Another data set has as its system JEV RNA replication. Put plainly: JEV replicon Firefly luciferase. Type of data set: cell-based. Conditions: Japanese encephalitis virus, 72 h, read-out: EC50 JEV. In a few lines:
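JEV replicon cells (BHKMuarPACLuc rep, maintained with puromycin 10 μg/ml) were seeded at 1×10^5 per well in triplicate. They were treated with several concentrations of test compound for 72 h, then firefly luciferase was measured. Activity was expressed relative to untreated cells (100%), mean±SD of triplicates, and EC50 was derived.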

The subject of the next data set is HuH-7. Conditions: read-out: CC50 HCV (HuH-7), HuH-7 cell-derived assays, cited from earlier work.
Data set [3] in a line: Cell count after trypan blue dye treatment. Type of data set: cell-based. The settings on record: human, HepG2/NTCP cells.
Another data set concerns Li23. Conditions: read-out: CC50 HCV (Li23), Li23 cell-derived assays, cited from earlier work.
Data set [4] concerns HBV/NL, covalently closed circular DNA formation to translation of viral mRNAs. Put plainly: HBV/NL reporter assay, after entry to translation steps. It is filed as cell-based, hepatitis B virus. The settings on record: HBV/NL-infected HepG2/NTCPmyc cells, NL activity. Background: In a reporter assay the amount or activity of a reporter protein is the signal.
For another data set, the system named is HEV RNA replication. The experiment in a line: HEV/NanoLuc luciferase. Type of data set: cell-based. Conditions: Hepatitis E virus, PLC-PRF-5, 72 h, read-out: EC50 HEV. The essentials: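 HEV replicon RNA was electroporated into PLC/PRF/5 cells, which were plated at 2.5×10^4 per well in triplicate. Cells were treated with several concentrations of test compound for 72 h, and NanoLuc was read by Nano-Glo. Signal was taken relative to untreated cells (100%), mean±SD of triplicates, and EC50 was derived.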

Data set [5] deals with HCV RNA replication. Conditions: read-out: EC50 HCV (Li23), Li23 cell-derived assays, cited from earlier work.
The subject of another data set is HBV/NL virus entry. Put plainly: HBV/NL reporter assay, entry step. The settings on record: HBV/NL-infected HepG2/NTCPmyc cells, NL activity. Type of data set: cell-based, hepatitis B virus. The essentials: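 Reporter HBV/NL virus came from supernatant of HepG2 cells cotransfected with pUC1.2HBV/NL and pUC1.2HBVΔε. HepG2/NTCPmyc cells were infected at 10–100 genome equivalents with 4% PEG8000 and 2% DMSO overnight, with test compound applied per the entry-step schedule. NanoLuc activity was read with Nano-Glo, relative to untreated cells (100%), mean±SD of triplicates. P was computed vs. untreated.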

The next data set deals with HBV. The experiment in a line: HBV replication assay. It is filed as cell-based. Conditions: Hepatitis B virus, HepG2, read-out: EC50 HBV. In a few lines: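 Inoculum was HBV from HepG2.2.15 supernatant, given at 1000 genome equivalents/cell in medium with 4% PEG8000 and 2% DMSO for 24 h. Medium was then replaced and cells were cultured 8 days. Cellular DNA was extracted and HBV DNA quantified by real-time qPCR. Results were taken relative to untreated cells (100%), mean±SD of triplicates.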

Data set [6] deals with HCV RNA replication. Conditions: read-out: EC50 HCV (HuH-7), HuH-7 cell-derived assays, cited from earlier work.

Consider `OCCCCCCC1COOC2(CCCCCCCCCCC2)OOC1` [N-251, 6-(1,2,6,7-tetraoxaspiro[7.11]nonadec-4-yl)hexan-1-ol], for which the CC50 (commonly the concentration that lowers cell viability or growth by half) at 72 h in data set [1] is 56 µM. The EC50 (commonly the concentration giving half of the maximal effect) in the data set with DENV RNA replication is 6.5 µM; in the data set on JEV RNA replication it was 15 µM; in the data set with HEV RNA replication, 13 µM; in the data set on HCV RNA replication [5] (ref Ueda et al. [4]), 0.059 to 0.29 µM; with HBV it was 1.9 µM; in the data set with HCV RNA replication [6] (ref Ueda et al. [4]), 0.14 to 0.98 µM. Also, the Water solubility result in data set [2] is listed as “higher water solubility than N-89”. For the same compound, the results for the cytotoxic concentration (CC50) in the data set with HuH-7 (ref Ueda et al. [4]) and with Li23 (ref Ueda et al. [4]) were 0.49 to 3.8 µM and 1.1 to 2.8 µM, respectively. For the same compound, the CC50 at 9 days in [3] was 16 µM. Further, the “Effect on the process of covalently closed circular DNA formation to translation of viral mRNAs” value in data set [4] is on record as “not inhibited”. Further, in the data set with HBV/NL virus entry, the “Effect on the process of virus entry” value is listed as “did not prevent the process of virus entry”.
For the compound `NC(=O)c1ncn([C@@H]2O[C@H](CO)[C@@H](O)[C@H]2O)n1` [RBV, Ribavirin, reference compound], in data set [1], the CC50 at 72 h was above 100 µM. Further, the EC50 is 15 µM with DENV RNA replication; 22 µM in the data set on JEV RNA replication; 19 µM in the data set on HEV RNA replication; 8.7 to 15.9 µM in the data set on HCV RNA replication [5] (ref Mori et al. [16]); above 100 µM with HBV; above 100 µM with HCV RNA replication [6] (ref Mori et al. [16]). Moreover, the CC50 in the data set on HuH-7 (ref Mori et al. [16]) and in the data set on Li23 (ref Mori et al. [16]) was above 100 µM each time. Moreover, the CC50 at 9 days in data set [3] is above 100 µM.
